MT stabilize HCS: stabilizes microtubules in HeLa cells. HeLa tubulin immunostaining HCS, 24 h; share of cells brighter than vehicle mean+2SD. AID 2205. % tubulin-high responders, % at 10 µM. 200,000 tested, 0.83% active;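 active = plate Z-score above 3 for both tubulin-high and condensed-nucleus cell shares, with cell loss under 80%, at 10 µM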;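 also: anti alpha tubulin signal scored within the nucleus-defined area of each cell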
ROMK mod: human ROMK K+ channel modulation, primary screen; P48048; Tet-inducible ROMK, thallium flux fluorescence; actives lie on both sides; B-score at 10 µM; 130,000 tested, 2% active; AID 1918;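 active = signal ratio slope over the read window, or its plate-corrected B-score, at least 3 SD from the plate mean, either direction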;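 also: B-score of the F/F0 ratio slope over 7 to 12 s after thallium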
Target sequence (P48048 whole entry, looked up): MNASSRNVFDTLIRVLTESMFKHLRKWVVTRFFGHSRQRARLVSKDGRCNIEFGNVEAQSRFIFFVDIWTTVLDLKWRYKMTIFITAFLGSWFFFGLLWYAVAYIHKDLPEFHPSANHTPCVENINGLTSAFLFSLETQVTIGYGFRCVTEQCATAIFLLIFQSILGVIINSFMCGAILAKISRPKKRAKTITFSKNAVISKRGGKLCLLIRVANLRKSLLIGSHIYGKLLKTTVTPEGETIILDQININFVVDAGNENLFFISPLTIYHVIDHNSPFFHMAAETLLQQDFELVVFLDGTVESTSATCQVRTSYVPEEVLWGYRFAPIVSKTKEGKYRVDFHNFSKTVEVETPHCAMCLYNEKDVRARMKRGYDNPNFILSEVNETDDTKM
HSV replic up: HSV replication enhancement | HSV replication augmentation in cells, fold increase | 220,000 tested, 0.005% active | maximum fold increase; in the data active = maximum fold increase above about 1.5; tested in PC3 cells
b-catenin transl: modulators of beta-catenin nuclear translocation; 190,000 tested, 0.3% active; AID 1665; nuclear translocation activity, % at 5 µM; HeLa beta-catenin nuclear translocation, immunofluorescence imaging;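 active = nuclear translocation activity above 50% at 5 µM, with a well cell count of 50 or more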;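 also: per-cell ratio of nuclear to cytoplasmic median beta-catenin stain intensity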
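Assay system: human HeLa cells, native beta-catenin; doses: 5 µM primary, 0.02–20 µM confirmation; incubation: compound treatment 24 h, 37°C, 5% CO2; technique: fluorescence imaging of beta-catenin antibody stain plus DAPI; measure: % activation, nuclear-to-cytoplasmic median beta-catenin signal ratio per cell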
Insulin prom inh: TRM-6 insulin promoter activity inhibition. TRM-6 cells, insulin promoter-eGFP reporter, imaging; reporter expression induced with tamoxifen. inhibition, % at 2 µM. AID 1273. 130,000 tested, 0.9% active;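 active = inhibition above the mean plus 3 SD, with well images judged a real hit on visual review, cut at about 60% in these data, passing the limit was not always enough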
A number is an active result. Only some compounds are listed: those with a hit (about 2.4% of all), similar ones and a draw of the others.

Screening CC(C)C(=O)c1cn(CC(=O)NCc2ccco2)c2ccccc12 returned MT stabilize HCS inactive, ROMK mod inactive, HSV replic up inactive, b-catenin transl inactive and Insulin prom inh inactive.
Screening CN1CCN(Cc2cn(C)nc2-c2ccccc2F)CC1c1ccccc1 (stereo unspecified) returned MT stabilize HCS inactive, ROMK mod inactive, HSV replic up inactive and b-catenin transl inactive.
For Cc1nnc(N/N=C\c2ccc(-c3ccccc3[N+](=O)[O-])o2)n1N the results were MT stabilize HCS inactive, ROMK mod inactive, HSV replic up inactive, b-catenin transl inactive and Insulin prom inh inactive.
For O=C(N/N=C/c1ccc2c(c1)OCO2)c1sc2cc(Cl)ccc2c1Cl the results were MT stabilize HCS 19.0, HSV replic up inactive and b-catenin transl inactive.
`CC(Nc1ccc(Cl)c(Cl)c1)C(=O)NN` (stereo unspecified) gave HSV replic up inactive and b-catenin transl inactive.
COc1ccc(C(=O)C(CN2CCOCC2)c2ccccc2)cc1 (stereo unspecified) was read as MT stabilize HCS inactive, ROMK mod inactive, HSV replic up inactive and Insulin prom inh 91.8.
`COc1ccc(NS(=O)(=O)c2cc(NC(=O)c3ccc(F)cc3)ccc2OC)cc1` gave MT stabilize HCS inactive, ROMK mod inactive, HSV replic up inactive, b-catenin transl inactive and Insulin prom inh inactive.
`Cc1nnc(SCC(=O)c2ccc(Br)cc2)s1` gave MT stabilize HCS inactive, ROMK mod inactive, HSV replic up inactive, b-catenin transl inactive and Insulin prom inh 79.
Cc1ccc(Cl)c(OCC(=O)OCC(=O)NC2CCCc3ccccc32)c1 (stereo unspecified) was read as MT stabilize HCS inactive, HSV replic up inactive and b-catenin transl inactive.
O=C(COC(=O)c1ccc2c(c1)OCCO2)Nc1cccc(S(=O)(=O)N2CCOCC2)c1 was read as MT stabilize HCS inactive, ROMK mod inactive, HSV replic up inactive, b-catenin transl inactive and Insulin prom inh inactive.
`COc1cccc(NC(=S)/C(=C(\[O-])c2ccc(C)c([N+](=O)[O-])c2)[n+]2ccccc2)c1` gave MT stabilize HCS inactive, HSV replic up inactive, b-catenin transl inactive and Insulin prom inh 76.9.
For CCCSc1nc2ccsc2c(=O)n1CC the results were MT stabilize HCS inactive, ROMK mod inactive, HSV replic up inactive, b-catenin transl inactive and Insulin prom inh inactive.
Cc1c(NC(=O)c2cnn3cccnc23)c(=O)n(-c2ccccc2)n1C was read as MT stabilize HCS inactive, HSV replic up inactive and Insulin prom inh 75.
CC(C)OC(=O)Nc1ccc(Oc2c(F)c(F)c(F)c(F)c2F)cc1 was read as MT stabilize HCS inactive, HSV replic up inactive, b-catenin transl inactive and Insulin prom inh inactive.
Screening COc1cc(-c2c(C#N)c(N)nc3c2CCCC3)ccc1O returned MT stabilize HCS inactive, HSV replic up inactive, b-catenin transl inactive and Insulin prom inh inactive.
Screening Cc1ccc(C)c(C(=O)CCC(=O)NCc2ccc(Cl)cc2)c1 returned MT stabilize HCS inactive, ROMK mod inactive, HSV replic up inactive, b-catenin transl inactive and Insulin prom inh inactive.
For COC(=O)Nc1nc(-c2ccccc2)c(C(=O)c2ccccc2)s1 the results were MT stabilize HCS inactive, ROMK mod inactive, HSV replic up inactive, b-catenin transl 162.1 and Insulin prom inh inactive.
`COc1ccc(Nc2nc(-c3c(C)nc4ncccn34)cs2)cc1` gave MT stabilize HCS 14.3, ROMK mod 3.14, HSV replic up inactive, b-catenin transl 55.8 and Insulin prom inh inactive.
CC(=O)OC(C(=O)NCc1ccco1)c1cccnc1 (stereo unspecified) was read as MT stabilize HCS inactive, ROMK mod inactive, HSV replic up inactive and Insulin prom inh 76.3.
For O=C(c1cccc(S(=O)(=O)N2CCCC2)c1)N1CCN(c2ccccc2)CC1 the results were MT stabilize HCS 18, HSV replic up inactive and Insulin prom inh inactive.
`CCCCC(=O)Nc1ccc(C(=O)NN2C(=O)c3ccccc3C2=O)cc1` gave MT stabilize HCS inactive, HSV replic up inactive, b-catenin transl inactive and Insulin prom inh inactive.
N#CC1=C2SCC(O)(c3ccccc3)N2C(=O)CC1c1ccccc1 (stereo unspecified) was read as MT stabilize HCS 34, ROMK mod inactive, HSV replic up inactive and b-catenin transl inactive.
For Cc1nc2ncccn2c1-c1csc(NCc2ccco2)n1 the results were MT stabilize HCS inactive, HSV replic up inactive, b-catenin transl inactive and Insulin prom inh inactive.
`CCC1CCCCN1Cc1ccc(N)cc1` (stereo unspecified) gave MT stabilize HCS inactive, ROMK mod inactive, HSV replic up inactive, b-catenin transl inactive and Insulin prom inh inactive.
Screening COC(=O)c1ccccc1NS(=O)(=O)c1cn(C)c(=O)n(C)c1=O returned MT stabilize HCS inactive, HSV replic up inactive and b-catenin transl inactive.
Screening Cc1c(CNC(=O)c2cnn3c2NC(c2ccc(Br)cc2)CC3C(F)(F)F)cnn1C (stereo unspecified) returned MT stabilize HCS inactive, ROMK mod inactive, HSV replic up inactive, b-catenin transl inactive and Insulin prom inh 80.7.
Screening CC(=O)Nc1ccc(S(=O)(=O)N2CCN(c3cccc(C)c3C)CC2)cc1 returned MT stabilize HCS 14, HSV replic up inactive and b-catenin transl inactive.
For S=C(Nc1ccccc1)Nc1nc2ccccc2n1CCOc1ccccc1 the results were MT stabilize HCS 30.5, ROMK mod inactive, HSV replic up inactive, b-catenin transl inactive and Insulin prom inh inactive.
`CCC(c1nnnn1C1CCCC1)N(Cc1cccs1)Cc1cc2cc(C)ccc2[nH]c1=O` (stereo unspecified) gave MT stabilize HCS 36, HSV replic up inactive and b-catenin transl 91.
Screening CN(CC(=O)O)Cc1nc2ccccc2[nH]1 returned MT stabilize HCS inactive, ROMK mod inactive, HSV replic up inactive and b-catenin transl inactive.
`CC(/C=C1\N=C(SCc2ccccc2)SC1=O)=C\c1ccccc1` gave MT stabilize HCS inactive, HSV replic up inactive, b-catenin transl inactive and Insulin prom inh inactive.
For COc1ccc(OC)c(-n2c(SCC(=O)N3CCc4ccccc43)nc3c(c2=O)SCC3)c1 the results were MT stabilize HCS inactive, HSV replic up inactive, b-catenin transl inactive and Insulin prom inh 70.
For COc1ccc2nc(C3CCCCC3)c3c(c2c1)CCC3 the results were HSV replic up inactive.
For COc1ccc(NC(=O)c2ccc(F)cc2)cc1S(=O)(=O)Nc1cc(C)ccc1Br the results were MT stabilize HCS 16, ROMK mod inactive, HSV replic up inactive, b-catenin transl inactive and Insulin prom inh inactive.
`Cc1ccc(OC(C)C(=O)N=Nc2c(O)[nH]c3ccc([N+](=O)[O-])cc23)cc1` (stereo unspecified) gave MT stabilize HCS 16, ROMK mod inactive, HSV replic up inactive and b-catenin transl inactive.
Screening COC(=O)Cn1cc(C#N)c2ccccc21 returned MT stabilize HCS inactive, ROMK mod inactive, HSV replic up inactive, b-catenin transl inactive and Insulin prom inh inactive.
For O=C(COC(=O)c1ccc(NS(=O)(=O)c2cccs2)cc1)NCc1ccco1 the results were HSV replic up inactive and b-catenin transl 110.8.
`Cn1cccc1Cc1nnc(SCC(=O)NCC2CCCO2)n1C` (stereo unspecified) gave MT stabilize HCS inactive, ROMK mod inactive, HSV replic up inactive and b-catenin transl inactive.

Source: PubChem BioAssay (several laboratories)
